Results reported in PubChem BioAssay.
Records with an inconclusive call do not appear.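 How the source made its calls, unless noted: active means RAM network inhibition above 8.4% in each of two replicates, 3 SD over the compound average; inconclusive means above 8.4% inhibition in only one replicate; inactive means 8.4% inhibition or less in each replicate.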

Columns and labels:
[1] = S. cerevisiae growth inhibition in permissive medium (OD615), pilot counter-assay for S. cerevisiae lifespan shortening project, permissive growth control (AID 705;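 active means growth inhibition above 25% in both replicates, a cutoff set 3 SD above the mean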); conditions: OD615, 24 h, at 10 µM, hits give high values
How it was run: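 Material: engineered DeaD yeast; compound dosing: one dose 10 µM, DMSO 0.25% final; measure: yeast growth inhibition indicated by reduced 24 h OD615; detection: OD615 turbidity read; incubation: cells pre-grown 4 h, then 24 h compound exposure, 30 °C humidified; medium: permissive synthetic complete medium with raffinose and galactose carbon sources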

[2] = S. cerevisiae growth inhibition in restrictive medium, OD615, pilot screen, restrictive growth control, yeast lifespan reduction project (AID 706;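 active means growth inhibition above a set limit, 3 SD over mean compound inhibition, in both replicates, cut at about 43% in these data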;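 further: modified DeaD lifespan yeast strain shifted to restrictive glucose medium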); conditions: OD615, 48 h, at 10 µM, hits give high values
How it was run: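 material = engineered S. cerevisiae DeaD strain | medium = glucose-based CSMM-D restrictive medium | times = 4 h pre-incubation, 48 h exposure at 30 °C | technique = OD615 absorbance reading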

[3] = doxorubicin toxicity protection in MRP-1 cells – H69AR cells, CellTiter-Glo, duplicate, MRP-1 activator project, pilot screen (AID 807;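 active means viability increase at or above a cutoff of the median across tested compounds plus 3 SD, cut at about 8.5% in these data, passing the limit was not always enough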;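 further: compound pretreatment 18-22 h then 72 h combined with doxorubicin; 0% = doxorubicin alone and 100% = vehicle without doxorubicin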); conditions: H69AR viability with doxorubicin, CellTiter-Glo luminescence; at 10 µM; hits give high values
[4] = viability of HCT116 without oncogenic beta-catenin – human colon tumor cells, pilot screen (AID 823;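 active means cell viability at or below a set limit in both duplicate runs, the limit being the all-compound median minus 4 SD, cut at about 23% in these data, passing the limit was not always enough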;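 further: 0% = wells killed by 20 µM Hyamine and 100% = untreated DMSO cell wells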); conditions: HCT116 beta-catenin knockout viability, CellTiter-Glo, 60 h; at 10 µM; hits give low values
[5] = viability of PTEN-null HCT116 cells – cell-based, HCT116 clonal line, CellTiter-Glo, pilot screen (AID 824;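 active means viability at or below 27.92% in each of two runs, the all-compound median minus 4 SD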;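 further: 0% = 20 µM Hyamine control and 100% = vehicle cell control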); conditions: HCT116 PTEN-deleted viability, 60 h, at 10 µM, hits give low values
[6] = RAM pathway blockade in budding yeast – dse1pr::URA3 reporter, 5-FOA selection, pilot screen (AID 869;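 active means inhibition over a set limit, the all-compound mean plus 3 SD, in both replicate runs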;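 further: 0% = DMSO wells with no growth and 100% = 10 µM 1-NA-PP1 with full growth; RAM network block rescues cells from 5-FOA so hits raise OD615 growth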); conditions: S. cerevisiae dse1pr::URA3 5-FOA growth, OD615, 2 d; at 10 µM; hits give high values; strain carries analog-sensitive mutant Cbk1 kinase
[7] = RAM signaling pathway blockade in yeast – S. cerevisiae, Pdr1DBD-CYC8 efflux-inhibited sensitized strain, primary screen (AID 1298);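 further: 0% = DMSO untreated cells without growth and 100% = 10 µM 1-NA-PP1 full growth; higher means more yeast growth rescued from 5-FOA killing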; conditions: S. cerevisiae cbk1-as DSE1-URA3 strain, 5-FOA growth OD615, 2 d; at 50 µM; hits give high values

COCCNC(=O)c1cc(-c2ccc(Cl)c(Cl)c2)on1
inactive: growth inhibition [1] -2.25% | growth inhibition [2] -1.81% | viability increase [3] -0.93% | viability [4] 82.5% | viability [5] 87.8% | inhibition [6] 0.18% | RAM network inhibition [7] 5.68%

COc1cc2c(c(O)c1OC)C(=O)C(OC)CCC2 (configuration not stated)
inactive: growth inhibition [1] 0.06% | growth inhibition [2] -2.16% | viability increase [3] -0.47% | viability [4] 97% | viability [5] 93.7% | inhibition [6] 0.275% | RAM network inhibition [7] -0.62%

COc1ccc(Cc2nc(-c3ccc(-n4cccc4)cc3)no2)cc1OC
inactive: growth inhibition [1] -2.5% | growth inhibition [2] -10.8% | viability increase [3] 2.61% | viability [4] 28% | viability [5] 54.7% | inhibition [6] 4.33% | RAM network inhibition [7] 9.02%

CCOC(=O)N1CCN(S(=O)(=O)c2cccc3nonc23)CC1
inactive: growth inhibition [1] -9.77% | growth inhibition [2] -27.6% | viability increase [3] -1.56% | viability [4] 90.5% | viability [5] 92.2% | inhibition [6] 1.68% | RAM network inhibition [7] 5.47%

CSc1cccc(NS(=O)(=O)c2cccc3nsnc23)c1
inactive: growth inhibition [1] -5.26% | growth inhibition [2] -8.19% | viability increase [3] -0.51% | viability [4] 88.6% | viability [5] 93.3% | inhibition [6] 0.885% | RAM network inhibition [7] 2.44%

CCCC(=O)Nc1nc(-c2ccc3c(c2)OCCO3)cs1
inactive: growth inhibition [1] -12% | growth inhibition [2] -6.14% | viability increase [3] 2.44% | viability [4] 77.9% | viability [5] 83.3% | inhibition [6] 1.37% | RAM network inhibition [7] 0.85%

CC(=O)Nc1nnc(SCc2cccc(F)c2)s1
inactive: growth inhibition [1] -1.17% | growth inhibition [2] -1.06% | viability increase [3] -0.12% | viability [4] 108% | viability [5] 104% | inhibition [6] 1.99% | RAM network inhibition [7] 4.84%

CCN(CC)C(=O)C1CCN(S(=O)(=O)c2ccc(C3CNC(=O)C3)cc2)CC1 (configuration not stated)
inactive: growth inhibition [1] 3.76% | growth inhibition [2] -0.015% | viability increase [3] 0.02% | viability [4] 99.9% | viability [5] 106% | inhibition [6] 1.81% | RAM network inhibition [7] 2.47%

CC1=C(C(N)=O)C(c2ccccc2)n2nc(-c3cccs3)nc2N1 (configuration not stated)
inactive: growth inhibition [1] -9.84% | growth inhibition [2] 2.11% | viability increase [3] -3.8% | viability [4] 101% | viability [5] 93.8% | inhibition [6] 2.46% | RAM network inhibition [7] 3.65%

Cn1cnnc1SCC(=O)Nc1ccccc1
inactive: growth inhibition [1] -6.99% | growth inhibition [2] -16.3% | viability increase [3] 2.03% | viability [4] 100% | viability [5] 102% | inhibition [6] -0.32% | RAM network inhibition [7] 1.79%

O=C(O)c1ccc(-n2nnnc2SCc2ccccc2F)cc1
inactive: growth inhibition [1] -13.7% | growth inhibition [2] 6.63% | viability increase [3] 1.71% | viability [4] 105% | viability [5] 102% | inhibition [6] 2.46% | RAM network inhibition [7] 9.03%

CN1CCN(S(=O)(=O)c2ccc(NC(=O)c3cccc(S(=O)(=O)N4CCCC4)c3)cc2)CC1
inactive: growth inhibition [1] -5.16% | growth inhibition [2] -5.09% | viability increase [3] -3.98% | viability [4] 89.2% | viability [5] 97.2% | inhibition [6] 2% | RAM network inhibition [7] 9.3%

CC(C)CCN(C)C1CCN(C(=O)Nc2c(F)cccc2F)CC1
inactive: growth inhibition [1] 0.53% | growth inhibition [2] -12.6% | viability increase [3] -3.34% | viability [4] 90.6% | viability [5] 91.7% | inhibition [6] 1.56% | RAM network inhibition [7] 0.26%

COC(=O)CC1Oc2ccc(C)cc2NC1=O (configuration not stated)
inactive: growth inhibition [1] -4.56% | growth inhibition [2] -1.75% | viability increase [3] 2.26% | viability [4] 101% | viability [5] 101% | inhibition [6] 0.27% | RAM network inhibition [7] 2.35%

COc1ccc(CCNC(=O)CN2CCOc3ccccc32)cc1OC
inactive: growth inhibition [1] -23.7% | growth inhibition [2] 13.9% | viability increase [3] -6.27% | viability [4] 100% | viability [5] 96.8% | inhibition [6] 0.49% | RAM network inhibition [7] 1.27%

Cc1ccc(NC(=O)c2cnc3scc(C)n3c2=O)c(C)c1
inactive: growth inhibition [1] -4.27% | growth inhibition [2] -12.6% | viability increase [3] -3.97% | viability [4] 106% | viability [5] 96.5% | inhibition [6] -0.14% | RAM network inhibition [7] 1.14%

CCOCCCNC(=O)C(c1ccc(Cl)cc1)N1CCN(c2ccccc2)CC1 (configuration not stated)
inactive: growth inhibition [1] -7.14% | growth inhibition [2] 6.11% | viability increase [3] -2.39% | viability [4] 87% | viability [5] 85% | inhibition [6] 0.95% | RAM network inhibition [7] 3.13%

COc1ccc(S(=O)(=O)Cc2ccc(C(=O)N3CCC(C(N)=O)CC3)o2)cc1
inactive: growth inhibition [1] -3.35% | growth inhibition [2] 0.07% | viability increase [3] -0.31% | viability [4] 76% | viability [5] 93.5% | inhibition [6] 2.22% | RAM network inhibition [7] 4.37%

COc1cc(C(=O)Nc2cc(-c3nc4cc(C)ccc4o3)ccc2C)cc(OC)c1OC
inactive: growth inhibition [1] 3.69% | growth inhibition [2] 8.25% | viability increase [3] -2.34% | viability [4] 97% | viability [5] 95.2% | inhibition [6] 0.43% | RAM network inhibition [7] -0.15%

c1coc(-c2nc(-c3ccco3)c(-c3ccco3)nc2-c2ccco2)c1
inactive: growth inhibition [1] -25.2% | growth inhibition [2] -38.9% | viability increase [3] -2.54% | viability [4] 97.6% | viability [5] 86.5% | inhibition [6] 2.14% | RAM network inhibition [7] 0.57%

CCOC(=O)C1C(=O)OC2(CCOC(C)(C)C2)C1C(=O)OCC (configuration not stated)
inactive: growth inhibition [1] 1.65% | growth inhibition [2] 7.69% | viability increase [3] -0.15% | viability [4] 105% | viability [5] 100% | inhibition [6] 1.38% | RAM network inhibition [7] 0.98%

COc1ccc(N2CCN(C(=O)c3ccc(CNc4c(N5CCOCC5)c(=O)c4=O)cc3)CC2)cc1
inactive: growth inhibition [1] 5.2% | growth inhibition [2] 8.53% | viability increase [3] -3.13% | viability [4] 96.2% | viability [5] 98.5% | inhibition [6] -0.255% | RAM network inhibition [7] -1.5%

COc1ccc(S(=O)(=O)NCc2ccccc2Cl)cc1OC
inactive: growth inhibition [1] -5.85% | growth inhibition [2] 2.66% | viability increase [3] -1.42% | viability [4] 102% | viability [5] 96.1% | inhibition [6] 1.98% | RAM network inhibition [7] 2.86%

CN(C)C=NC(=O)/C(C#N)=C1\CCc2ccccc2N1
inactive: growth inhibition [1] -9.21% | growth inhibition [2] -2.15% | viability increase [3] -2.2% | viability [4] 95.2% | viability [5] 92.5% | inhibition [6] 0.705% | RAM network inhibition [7] 6.77%

COc1ccc(C2C(C(=O)Nc3cccc(C)n3)c3ccccc3C(=O)N2C)cc1 (configuration not stated)
inactive: growth inhibition [1] -11.3% | growth inhibition [2] -6.23% | viability increase [3] -0.69% | viability [4] 101% | viability [5] 93.9% | inhibition [6] 1.39% | RAM network inhibition [7] 2.93%

CCS(=O)(=O)NCc1csc(-c2ccccc2)n1
inactive: growth inhibition [1] -0.375% | growth inhibition [2] -0.625% | viability increase [3] -2% | viability [4] 89.9% | viability [5] 87.5% | inhibition [6] 0.635% | RAM network inhibition [7] 5.48%

Cc1cc(C)c2c3c(c(-c4ccccc4)n2n1)c(=O)n(C)c(=O)n3C
inactive: growth inhibition [1] -9.68% | growth inhibition [2] -1.79% | viability increase [3] -1.8% | viability [4] 101% | viability [5] 94% | inhibition [6] 2.26% | RAM network inhibition [7] 5.77%

CCOC(=O)N1CCC(Nc2c(OCC)c(=O)c2=O)CC1
inactive: growth inhibition [1] -10.2% | growth inhibition [2] 10.1% | viability increase [3] -0.57% | viability [4] 102% | viability [5] 96.4% | inhibition [6] 1.31% | RAM network inhibition [7] 5.22%

O=C(O)CSCC(=O)c1ccccc1
inactive: growth inhibition [1] -6.96% | growth inhibition [2] -1.74% | viability increase [3] 0.58% | viability [4] 107% | viability [5] 101% | inhibition [6] 1.15% | RAM network inhibition [7] -0.89%

CCn1c(=NC(=O)CN2C(=O)CCC2=O)sc2c(C)cc(C)cc21
inactive: growth inhibition [1] -13.1% | growth inhibition [2] -2.35% | viability increase [3] -4.23% | viability [4] 92.2% | viability [5] 91.2% | inhibition [6] 0.505% | RAM network inhibition [7] 6.51%

CCCCn1c(=O)n(CC(=O)Nc2ccc(C)c(Cl)c2)c(=O)c2c1ncn2Cc1ccco1
inactive: growth inhibition [1] -2.46% | growth inhibition [2] -24.8% | viability increase [3] 0.99% | viability [4] 72.2% | viability [5] 72.3% | inhibition [6] 2.23% | RAM network inhibition [7] 1.61%

CC(=O)c1cccc(NC(=O)C2CCCN2S(=O)(=O)c2cccc3cccnc23)c1 (configuration not stated)
inactive: growth inhibition [1] -1.04% | growth inhibition [2] 3.5% | viability increase [3] -5.23% | viability [4] 74.4% | viability [5] 82.7% | inhibition [6] 1.09% | RAM network inhibition [7] 6.23%

CS(=O)(=O)N1CCN(Cc2ccccc2C(F)(F)F)CC1
inactive: growth inhibition [1] -19.1% | growth inhibition [2] -5.12% | viability increase [3] 0.93% | viability [4] 91.1% | viability [5] 94% | inhibition [6] -0.185% | RAM network inhibition [7] 6.47%

CC1=C(C(=O)OCC2CCCO2)C(c2ccccc2)NC(=O)N1 (configuration not stated)
inactive: growth inhibition [1] -9.26% | growth inhibition [2] -17.9% | viability increase [3] -0.06% | viability [4] 103% | viability [5] 99.8% | inhibition [6] 1.33% | RAM network inhibition [7] -0.93%

CCOC(=O)CNC(=O)c1c2c(nc3ccccc13)CCCC2
inactive: growth inhibition [1] -6.83% | growth inhibition [2] -1.75% | viability increase [3] -5.37% | viability [4] 95.4% | viability [5] 88.2% | inhibition [6] 2.68% | RAM network inhibition [7] 5.74%

CS(=O)(=O)c1ccc2nc(NC(=O)C3CCCCC3)sc2c1
inactive: growth inhibition [1] -0.52% | growth inhibition [2] -7.79% | viability increase [3] -7.36% | viability [4] 72.2% | viability [5] 77.3% | inhibition [6] 0.96% | RAM network inhibition [7] 0.41%
